Experimental data from the EternaBench riboswitch data.

System: MS2 coat protein
Experiment: apparent Kd, MS2 coat protein; higher = weaker binding; RNA-MaP array; FMN 200 µM where present
How it was run: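 The apparent Kd is the median of filtered binding-curve fits, one per cluster, to green signal normalised to red-channel RNA signal and control-cluster median Fmax. The clusters were on Illumina sequencing chips, and stalled E. coli RNA polymerase had transcribed the designs on them. Titration used SNAP-549-labelled MS2 coat protein from 0.7 or 1.5 nM, doubling to 3 µM, without and then with constant ligand, in 100 mM Tris-HCl pH 7.5, 80 mM KCl, 4 mM MgCl2, BSA, DTT, yeast tRNA and Tween-20.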

[1] = designed as: ON switch for flavin mononucleotide, no ligand
[2] = ligand present: flavin mononucleotide, designed as: ON switch for flavin mononucleotide
[3] = designed as: OFF switch for flavin mononucleotide, no ligand
[4] = ligand present: flavin mononucleotide, designed as: OFF switch for flavin mononucleotide

Sequence | apparent Kd [1] [nM] | apparent Kd [2] [nM] | apparent Kd [3] [nM] | apparent Kd [4] [nM]
GCUGUCGCGUGAGGAUAUGGUCAGCUUUGCUGACCAGAAGGCAUGUCAAUAGACAUGAGGAUCACCCAUGUGGUUAGGGCGGCU | 1070 | 136 | – | –
UUAUGUUAUGUAGGAUAUCAUUAGAUUUGUAAUUUAAUUGUUAUUUAGAUUUGAGAAGGACAUUUACAUGAGGAUCACCCAUGU | – | – | 14.8 | 11.7
GCUAAGCGAAUUAAGAUGAAUAGAACAUGAGGAUCACCCAUGUAGGAUAUGCUACACAAAGUGUAGCAGAAGGACAAGCUUAGC | – | – | 20.2 | 25.4
AUCAGCUCUUCAGGAUAUACGUCACUGCGUCAGCAGUGUGGUAAGAUCACAUGAGGAUCACCCAUGUAGAAGGGACGAGCUGAU | – | – | 12.2 | 173
GAGUGACAUGAGGAUCACCCAUGUGAGGAUAUCGGACGGACCAAAUUAACAAUAUUUGCGAGAAGGCACAUCGG | – | – | 88.5 | 130
UGCGACCUAGGAUAUACAUGAGGAUCACCCAUGUGAUUCGGUGGCGCGAUCCUUGAAAGUAGAAGGAGGAGCAA | – | – | 40.1 | 35.3
GUGCUUAUCGAAGGAUAUGGUUACAUGAGGAUCACCCAUGUUAUGCUUGGUUACUUGUUUAGUUUCCAGAAGGUCGAUUAGUUG | – | – | 75.5 | 170
UGUUUGUGACAGAAGGGCAUUUACAUGAGGAUCACCCAUGUUCAUCAUUGCAGGAUAUGUAUUUCAUGAGGAUCACCUAUGCUC | 201 | 71.1 | – | –
AUUAAUUAAUUAAUACAUGAGGAUCACCCAUGUAAUAAGAUCAAGGAUAUCAGCUCGUUUAGAGCUGAGAAGGUGAUCACAUGU | 617 | 214 | – | –
AUGCUUCACACAGGAUAUACAUGAGGAUCACCCAUGUGUCCUCCGUAGCUGACACGAGCUACGCGGUAGAAGGGUGUGAAGCAU | – | – | 91 | 698
UUAUUAUGUGUAGGAUAUGCAUAUUAUUAUUAUGCAGAAGGACAUGAGGAUCACCCAUGUAUAUUAUUAUUAUAUAUUAUAUAU | – | – | 30.9 | 46.2
GUCGUGUGAGGAUAUGAUUUUUCGGCGGGCUUGCGUCUGCUUCAGAAGGCACAUGAGGAUCACCCAUGUUUGUC | – | – | 12 | 29.5
CGGAGACAUGAGGAUCACCCAUGUCGUCGUCACAGAGGAUAUGGGAGCGUCAGGGACGCAUCAGAAGGCUGAAAGC | 32.5 | 19.1 | – | –
ACAGCGUGAGGAUAUACAUGAGGAUCACCCAUGUAUGGCAGGUUAUCCUGUCGUGAGUGUAGAAGGCACGCUGU | – | – | 17.4 | 58.9
AAUCCACAUGAGGAUCACCCAUGUCAGGAUAUUGUUACUAGAGCGCACCUGUGUUCUACGAGAAGGGACUAAAC | – | – | 12 | 12.2
AUCCAGCGAGGAUAUACAUAGAUUUUUUCGUUUUGUCUCGAACAUGAGGAUCACCCAUGUAGAAGGUGCUUCAC | – | – | 82.5 | 81
GGAUAUGUCGUCUACAUGAGGAUCACCCAUGUCGAUAGACAUGAGGAUAUUGAUAAGAAUUGUAUCGAGAAGGUAUGUAGGUCC | 19.3 | 26.7 | – | –
UAUUCGUUCUAGAAGGUGCAUUUGUUAAACAUGCAAGGAUAUAGACAUGAGGAUCACCCAUGUCUAUGAGACAUCGGCCUCCUU | – | – | 7.15 | 24.9
CACAUUUUAACAGGAUAUGUAAGGUAGCUUAUUAUUGCAUAUACAAUUAUUACAGAAGGGUUAUACAUGAGGAUCACCCAUGUG | 22.8 | 17.1 | – | –
ACAUGAGGAUCACCCAUGUGACAAGAAUGGCUGAUACAGAGACAGGAUAUAGGUGCAUAUCUAACCUAGAAGGGUCAUGACUGG | – | – | 35.2 | 31.9
